Measurements from ChEMBL document CHEMBL1126762, “Synthesis and anaerobic activity of novel 1-carba-1-dethiacephalosporins” (J Med Chem, 1993).
Values after ≈ are worked out from the molar mass of the structure shown.

Legend:
Streptococcus pneumoniae = assay: Antibacterial activity against aerobic Streptococcus pneumoniae PARK; type: functional
Outline: (§1)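 MIC by agar dilution following the NCCLS M7-A2 (2nd ed.) procedure for bacteria that grow aerobically.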

[1] = Antibacterial activity against anaerobic Eubacterium aerofaciens 1235; type: functional; details: Collinsella aerofaciens
Outline: (§2)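 MIC by agar dilution following the NCCLS M11-A2 (2nd ed.) procedure for antimicrobial testing of anaerobic bacteria.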

Klebsiella aerogenes = assay: Antibacterial activity against aerobic Enterobacter aerogenes C32; type: functional; outline: as §1
Bacteroides fragilis [2] = assay: Antibacterial activity against anaerobic; type: functional; outline: as §2
Clostridium perfringens = assay: Antibacterial activity against anaerobic Clostridium perfringens 81; type: functional
Outline: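 Agar dilution MIC following NCCLS document M11-A2 (Vol. 10, no. 15), the method for antimicrobial testing of anaerobic bacteria; value reported as minimum inhibitory concentration.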

Pseudomonas aeruginosa = assay: Antibacterial activity against aerobic Pseudomonas aeruginosa X239 strain; type: functional; outline: as §1
Clostridioides difficile = assay: Antibacterial activity against anaerobic Clostridium difficile 2994 strain; type: functional; outline: as §2
Clostridium septicum = assay: Antibacterial activity against anaerobic Clostridium septicum 1128; type: functional; outline: as §2
Eikenella corrodens = assay: Antibacterial activity against anaerobic Bacteroides corrodens 1874; type: functional; outline: as §2
[3] = system: Bacteroides thetaiotaomicron; assay: Antibacterial activity against anaerobic Bacteroides thetaiotaomicron 1438; type: functional; outline: as §2
Escherichia coli = assay: Antibacterial activity against aerobic Escherichia coli EC14; type: functional; outline: as §1
Haemophilus influenzae = assay: Antibacterial activity against aerobic Haemophilus influenzae RES 76; type: functional; outline: as §1
[4] = Antibacterial activity against anaerobic Fusobacterium symbiosum 1470; type: functional, fusobacterium symbosium; outline: as §2
Cutibacterium acnes = assay: Antibacterial activity against anaerobic Propionibacterium acnes 79; type: functional; outline: as §2
Staphylococcus aureus = assay: Antibacterial activity against aerobic Staphylococcus aureus X1.1 strain; type: functional; outline: as §1
[5] = system: Fusobacterium necrophorum; assay: Antibacterial activity against anaerobic Fusobacterium necrophorum 6054A; type: functional; outline: as §2
[6] = system: Prevotella melaninogenica; assay: Antibacterial activity against anaerobic Bacteroides melaninogenicus 1856/28; type: functional; outline: as §2
[7] = Antibacterial activity against anaerobic Peptostreptococcus intermedius 1264; type: functional; outline: as §2
[8] = Antibacterial activity against anaerobic Peptococcus asaccharolyticus 1302; type: functional; details: Peptoniphilus asaccharolyticus; outline: as §2
Anaerococcus prevotii = assay: Antibacterial activity against anaerobic Peptococcus prevoti 1281; type: functional; outline: as §2
[9] = system: Prevotella melaninogenica; assay: Antibacterial activity against anaerobic Bacteroides melaninogenicus 2736; type: functional; outline: as §2
Bacteroides fragilis [10] = assay: Antibacterial activity against anaerobic Bacteroides fragilis 1936B; type: functional; outline: as §2
[11] = system: Peptostreptococcus anaerobius; assay: Antibacterial activity against anaerobic Peptostreptococcus anaerobius 1451; type: functional; outline: as §2
Phocaeicola vulgatus = assay: Antibacterial activity against anaerobic Bacteroides vulgatus 1211; type: functional; outline: as §2
Bacteroides fragilis [12] = assay: Antibacterial activity against anaerobic Bacteroides fragilis 111; type: functional; outline: as §2
Klebsiella pneumoniae = assay: Antibacterial activity against aerobic Klebsiella pneumoniae X26; type: functional; outline: as §1
[13] = system: Staphylococcus epidermidis; assay: Antibacterial activity against aerobic Staphylococcus epidermidis 222; type: functional; outline: as §1
Bacteroides fragilis [14] = assay: Antibacterial activity against anaerobic Bacteroides fragilis 1877; type: functional; outline: as §2
[15] = Area under plasma time curve determined in male rat; type: ADME, organism-based
Outline: (§3)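 Male Sprague-Dawley rats given 20 mg/kg i.v. in saline through an indwelling jugular vein cannula, which was also used for serial blood sampling over 6 h. Plasma drug measured by agar well diffusion bioassay with Micrococcus luteus ATCC9241 (detection limit 3.2 μg/mL plasma). AUC by Simpson's rule.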

[16] = Maximum concentration reached following intravenous administration in male rat; type: ADME, organism-based; design: route intravenous; details: in vivo; outline: as §3

CO[C@@]1(NC(=O)Cc2cccs2)C(=O)N2C(C(=O)O)=C(COC(N)=O)CS[C@@H]21 [CEFOXITIN]
MIC (Streptococcus pneumoniae): 0.5 µg/mL (≈ 1.17 µM) | MIC [1]: 8 µg/mL (≈ 18.7 µM) | MIC (Klebsiella aerogenes): > 128 µg/mL | MIC (Bacteroides fragilis [2]): 4 µg/mL (≈ 9.36 µM) | MIC (Clostridium perfringens): 2 µg/mL (≈ 4.68 µM) | MIC (Pseudomonas aeruginosa): > 128 µg/mL | MIC (Clostridioides difficile): 32 µg/mL (≈ 74.9 µM) | MIC (Clostridium septicum): 4 µg/mL (≈ 9.36 µM) | MIC (Eikenella corrodens): 4 µg/mL (≈ 9.36 µM) | MIC [3]: 2 µg/mL (≈ 4.68 µM) | MIC (Escherichia coli): 2 µg/mL (≈ 4.68 µM) | MIC (Haemophilus influenzae): 2 µg/mL (≈ 4.68 µM) | MIC [4]: 8 µg/mL (≈ 18.7 µM) | MIC (Cutibacterium acnes): 2 µg/mL (≈ 4.68 µM) | MIC (Staphylococcus aureus): 4 µg/mL (≈ 9.36 µM) | MIC [5]: ≤ 0.5 µg/mL | MIC [6]: 4 µg/mL (≈ 9.36 µM) | MIC [7]: 2 µg/mL (≈ 4.68 µM) | MIC [8]: ≤ 0.5 µg/mL | MIC (Anaerococcus prevotii): 1 µg/mL (≈ 2.34 µM) | MIC [9]: 8 µg/mL (≈ 18.7 µM) | MIC (Bacteroides fragilis [10]): 8 µg/mL (≈ 18.7 µM) | MIC [11]: 2 µg/mL (≈ 4.68 µM) | MIC (Phocaeicola vulgatus): 8 µg/mL (≈ 18.7 µM) | MIC (Bacteroides fragilis [12]): 8 µg/mL (≈ 18.7 µM) | MIC (Klebsiella pneumoniae): 1 µg/mL (≈ 2.34 µM) | MIC [13]: 4 µg/mL (≈ 9.36 µM)

CO/N=C(\C(=O)N[C@@H]1C(=O)N2C(C(=O)O)=C(Sc3ncc(S(C)(=O)=O)s3)CC[C@H]12)c1csc(N)n1
MIC (Streptococcus pneumoniae): 0.008 µg/mL (≈ 0.0143 µM) | MIC [1]: 32 µg/mL (≈ 57.3 µM) | MIC (Klebsiella aerogenes): 0.25 µg/mL (≈ 0.448 µM) | MIC (Clostridium perfringens): 0.25 µg/mL (≈ 0.448 µM) | MIC (Pseudomonas aeruginosa): > 128 µg/mL | MIC (Clostridioides difficile): 0.125 µg/mL (≈ 0.224 µM) | MIC (Clostridium septicum): 16 µg/mL (≈ 28.6 µM) | MIC (Eikenella corrodens): > 128 µg/mL | MIC [3]: 2 µg/mL (≈ 3.58 µM) | MIC (Escherichia coli): 0.06 µg/mL (≈ 0.107 µM) | MIC (Haemophilus influenzae): 0.015 µg/mL (≈ 0.0269 µM) | MIC [4]: 8 µg/mL (≈ 14.3 µM) | MIC (Cutibacterium acnes): 0.03 µg/mL (≈ 0.0537 µM) | MIC (Staphylococcus aureus): 0.25 µg/mL (≈ 0.448 µM) | MIC [5]: 0.008 µg/mL (≈ 0.0143 µM) | MIC [6]: 0.125 µg/mL (≈ 0.224 µM) | MIC [7]: 0.03 µg/mL (≈ 0.0537 µM) | MIC [8]: 0.25 µg/mL (≈ 0.448 µM) | MIC (Anaerococcus prevotii): 0.25 µg/mL (≈ 0.448 µM) | MIC [9]: 32 µg/mL (≈ 57.3 µM) | MIC (Bacteroides fragilis [10]): > 128 µg/mL | MIC [11]: 0.5 µg/mL (≈ 0.895 µM) | MIC (Phocaeicola vulgatus): 16 µg/mL (≈ 28.6 µM) | MIC (Bacteroides fragilis [12]): > 128 µg/mL | MIC (Klebsiella pneumoniae): 0.03 µg/mL (≈ 0.0537 µM) | MIC [13]: 1 µg/mL (≈ 1.79 µM) | MIC (Bacteroides fragilis [14]): 32 µg/mL (≈ 57.3 µM)

CO/N=C(\C(=O)N[C@@H]1C(=O)N2C(C(=O)O)=C(Sc3ncc(C(F)(F)F)s3)CC[C@H]12)c1csc(N)n1
MIC (Streptococcus pneumoniae): 0.008 µg/mL (≈ 0.0146 µM) | MIC [1]: 16 µg/mL (≈ 29.2 µM) | MIC (Klebsiella aerogenes): 0.5 µg/mL (≈ 0.911 µM) | MIC (Clostridium perfringens): 0.06 µg/mL (≈ 0.109 µM) | MIC (Pseudomonas aeruginosa): 128 µg/mL (≈ 233 µM) | MIC (Clostridioides difficile): 0.06 µg/mL (≈ 0.109 µM) | MIC (Clostridium septicum): 0.5 µg/mL (≈ 0.911 µM) | MIC (Eikenella corrodens): 128 µg/mL (≈ 233 µM) | MIC [3]: 4 µg/mL (≈ 7.29 µM) | MIC (Escherichia coli): 0.25 µg/mL (≈ 0.456 µM) | MIC (Haemophilus influenzae): 0.06 µg/mL (≈ 0.109 µM) | MIC [4]: 2 µg/mL (≈ 3.65 µM) | MIC (Cutibacterium acnes): 0.008 µg/mL (≈ 0.0146 µM) | MIC (Staphylococcus aureus): 0.25 µg/mL (≈ 0.456 µM) | MIC [5]: 0.25 µg/mL (≈ 0.456 µM) | MIC [6]: 0.125 µg/mL (≈ 0.228 µM) | MIC [7]: 0.015 µg/mL (≈ 0.0273 µM) | MIC [8]: 0.125 µg/mL (≈ 0.228 µM) | MIC (Anaerococcus prevotii): 0.5 µg/mL (≈ 0.911 µM) | MIC [9]: 32 µg/mL (≈ 58.3 µM) | MIC (Bacteroides fragilis [10]): 128 µg/mL (≈ 233 µM) | MIC [11]: 0.5 µg/mL (≈ 0.911 µM) | MIC (Phocaeicola vulgatus): 8 µg/mL (≈ 14.6 µM) | MIC (Bacteroides fragilis [12]): 128 µg/mL (≈ 233 µM) | MIC (Klebsiella pneumoniae): 0.03 µg/mL (≈ 0.0547 µM) | MIC [13]: 1 µg/mL (≈ 1.82 µM) | MIC (Bacteroides fragilis [14]): 4 µg/mL (≈ 7.29 µM)

Nc1nc(/C(=N/OCCF)C(=O)N[C@@H]2C(=O)N3C(C(=O)O)=C(Sc4ncc([N+](=O)[O-])s4)CC[C@H]23)cs1
MIC (Streptococcus pneumoniae): 0.008 µg/mL (≈ 0.0143 µM) | MIC [1]: 4 µg/mL (≈ 7.17 µM) | MIC (Klebsiella aerogenes): 1 µg/mL (≈ 1.79 µM) | MIC (Clostridium perfringens): 1 µg/mL (≈ 1.79 µM) | MIC (Pseudomonas aeruginosa): > 128 µg/mL | AUC [15]: 11100 ng·h/mL | MIC (Clostridioides difficile): 4 µg/mL (≈ 7.17 µM) | Cmax [16]: 54.2 µg/mL | MIC (Clostridium septicum): 1 µg/mL (≈ 1.79 µM) | MIC (Eikenella corrodens): 8 µg/mL (≈ 14.3 µM) | MIC [3]: ≤ 0.5 µg/mL | MIC (Escherichia coli): 0.5 µg/mL (≈ 0.897 µM) | MIC (Haemophilus influenzae): 0.008 µg/mL (≈ 0.0143 µM) | MIC [4]: 1 µg/mL (≈ 1.79 µM) | MIC (Cutibacterium acnes): ≤ 0.5 µg/mL | MIC (Staphylococcus aureus): 0.125 µg/mL (≈ 0.224 µM) | MIC [5]: ≤ 0.5 µg/mL | MIC [6]: 2 µg/mL (≈ 3.59 µM) | MIC [7]: ≤ 0.5 µg/mL | MIC [8]: ≤ 0.5 µg/mL | MIC (Anaerococcus prevotii): ≤ 0.5 µg/mL | MIC [9]: 1 µg/mL (≈ 1.79 µM) | MIC (Bacteroides fragilis [10]): 4 µg/mL (≈ 7.17 µM) | MIC [11]: ≤ 0.5 µg/mL | MIC (Phocaeicola vulgatus): 1 µg/mL (≈ 1.79 µM) | MIC (Bacteroides fragilis [12]): 4 µg/mL (≈ 7.17 µM) | MIC (Klebsiella pneumoniae): 0.008 µg/mL (≈ 0.0143 µM) | MIC [13]: 1 µg/mL (≈ 1.79 µM) | MIC (Bacteroides fragilis [14]): 1 µg/mL (≈ 1.79 µM)
